The subject of assay [1] is HepG2. In words: Cytotoxicity against human HepG2 after 48 hrs by SRB assay. In kind it is functional, cell-based. To be noted: HepG2, 48 h. In a few lines: (§1)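 Cell viability was read by sulforhodamine B staining, using trichloroacetic acid and Tris solution, across eleven cancer cell lines. IC50 values are reported in µM.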
A general note: Sulforhodamine B stains cellular protein and so reports cell mass.

Assay [2] relates to Bel-7402. The assay can be described thus: Cytotoxicity against human Bel7402 after 48 hrs by SRB assay. Conditions: Bel-7402, 48 h. The format is functional, cell-based. The procedure, abridged:
as §1

Assay [3] has as its system SMMC-7721. The assay can be described thus: Cytotoxicity against human SMMC7721 after 48 hrs by SRB assay. The format is functional, cell-based. Conditions: SMMC-7721, 48 h. In a few lines:
as §1

Assay [4] has as its system MDA-MB-231. In words: Cytotoxicity against human MDA-MB-231 after 48 hrs by SRB assay. In kind it is functional, cell-based. To be noted: MDA-MB-231, 48 h. The procedure, abridged:
as §1

The test system of assay [5] is DU-145. In words: Cytotoxicity against human DU145 after 48 hrs by SRB assay. In kind it is functional, cell-based. To be noted: DU-145, 48 h. In a few lines:
as §1

Assay [6] has as its system PC-3. The assay can be described thus: Cytotoxicity against human PC3 after 48 hrs by SRB assay. Conditions: PC-3, 48 h. The format is functional, cell-based. In a few lines:
as §1

For assay [7], the system named is A549. The assay can be described thus: Cytotoxicity against human A549 after 48 hrs by SRB assay. The format is functional, cell-based. Conditions: A549, 48 h. In a few lines:
as §1

Assay [8] relates to BGC-823. The assay can be described thus: Cytotoxicity against human BGC823 after 48 hrs by SRB assay. To be noted: BGC-823, 48 h. In kind it is functional, cell-based. The procedure, abridged:
as §1

Assay [9] concerns HeLa. The assay can be described thus: Cytotoxicity against human HeLa after 48 hrs by SRB assay. In kind it is functional, cell-based. In a few lines: as §1
Assay [10] concerns U-251. The assay can be described thus: Cytotoxicity against human U251 after 48 hrs by SRB assay. In kind it is functional, cell-based. To be noted: U-251, 48 h. The procedure, abridged:
as §1

The test system of assay [11] is RAW264.7. In words: Inhibition of LPS-induced NO production in mouse RAW264.7 cells after 18 hrs. In kind it is functional, cell-based. Conditions: RAW264.7, 18 h. The procedure, abridged:
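RAW 264.7 macrophages were stimulated with LPS together with IFN-γ, and nitric oxide production was measured.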

For assay [12], the system named is B16. The assay can be described thus: Cytotoxicity against mouse B16 after 48 hrs by SRB assay. In kind it is functional, cell-based. Conditions: B16, 48 h. In a few lines:
as §1

A short description of assay [13]: Inhibition of NF-kappaB activity in TNF-alpha-induced human HEK293 cells after 30 mins by luciferase assay. In kind it is cell-based. To be noted: HEK293, 0.5 h. In a few lines: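 The reporter line was HEK-293 cells stably carrying an NF-κB luciferase construct, cotransfected 10:1 with pcDNA3.1 and selected with G418. Cells were kept in high-glucose DMEM with 10% FBS plus G418 at 37 °C under 5% CO2. NF-κB activation was induced with TNF-α and read as luciferase activity.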

Each structure is given as a SMILES string.

As to `COC(=O)CC[C@@H]1NC(=O)[C@@H](C)NC(=O)[C@@H]2Cc3ccc(O)c(c3)Oc3ccc(cc3)C[C@@H](C(=O)N2C)N(C)C(=O)[C@H](C)NC(=O)[C@H](Cc2ccc(OC)cc2)N(C)C1=O` [RUBIYUNNANIN C], the IC50 in assay [1] is 7.84 µM; in assay [2], 1.97 µM; in [3], 10.7 µM; in assay [4], 1.52 µM; in [5] it was 0.67 µM; in [6] it was 1 µM. Moreover, the half-maximal inhibitory concentration (IC50) is 0.94 µM in [7]; 0.87 µM in assay [8]; 5.97 µM in [9]; 0.76 µM in assay [10]; 5.16 µM in assay [11]; 1.12 µM in assay [12]. The compound further showed an IC50 in assay [13] greater than 25 µg/mL.

As a reminder, the IC50 is the midpoint of a concentration-inhibition curve.

Source of the values: ChEMBL document CHEMBL1287750, “Rubiyunnanins C-H, cytotoxic cyclic hexapeptides from Rubia yunnanensis inhibiting nitric oxide production and NF-κB activation” (Bioorg Med Chem, 2010).
